Screens (PubChem)
Diaph act CS = counter-screen for diaphorase-based assays: diaphorase activators and chemical reducers. Diaphorase/resazurin coupled assay, resorufin fluorescence, 16 min; hits give high values; 1 = vehicle wells, 0 = NADH-free wells. activation factor at 20 µM. 0.005% of 190,000 active. AID 1229;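 active = diaphorase activity raised at least twofold by the compound at 20 µM; inactive = activation factor below 2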
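Material: purified diaphorase enzyme from Clostridium kluyveri / Medium: HEPES pH 7.4 buffer with MgCl2 and Tween 20 / Schedule: enzyme reaction of 16 min at room temperature / Measured by: resorufin fluorescence, excitation 544 nm, emission 590 nm / Evaluation: rise in resorufin formation, marking diaphorase activation or chemical reduction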
Diaph inh CS = inhibits diaphorase or chemically oxidizes, flagging diaphorase assay artifacts | inhibition, % at 20 µM | AID 1217 | diaphorase resazurin-to-resorufin fluorescence, NADH, 16 min; bacterial (C. kluyveri) enzyme, not human | 0.69% of 190,000 active;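 active = primary screen inhibition at 20 µM above a set limit, cut at about 50% in these data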
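Assay system: diaphorase enzyme from Clostridium kluyveri; Input: enzyme working solution with 0.14 U/mL diaphorase; Timing: 16 min at room temperature; Technique: resorufin fluorescence, excitation 544 nm, emission 590 nm; Benchmarks: positive control minus NADH, DMSO neutral control.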
Tb hexokinase = T. brucei hexokinase 1 inhibition; 0.11% of 220,000 active; inhibition, % at 10 µM; recombinant TbHK1, G6PDH-coupled NADH A340;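 active = inhibition of 50% or more in the single-dose primary screen; inactive = inhibition below 50%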
PfGluPho inh = PfG6PD (Plasmodium falciparum) enzyme inhibition | PfGluPho enzyme, NADPH resazurin-diaphorase fluorescence | inhibition, % at 20 µM | 0.78% of 350,000 active;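 active = inhibition reaching at least a set limit at 20 µM in the primary screen, cut at about 59% in these data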
G6PDH CS = inhibits Leuconostoc G6PDH, flagging false hits in G6PDH-based assays. Purified L. mesenteroides G6PDH, diaphorase/resazurin coupled fluorescence, 45 min. inhibition, % at 5 µM. 0.12% of 200,000 active; in the data active = inhibition above about 50%
HKDC1 inhibitor = HKDC1 (human) hexokinase inhibition; 0.16% of 340,000 active; inhibition, % at 20 µM; recombinant HKDC1, G6PDH/diaphorase resazurin coupled fluorescence; Q2TB90;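 active = inhibition above about 35% when tested at 20 µM, limit read from the data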
Target sequence (Q2TB90 whole entry, looked up): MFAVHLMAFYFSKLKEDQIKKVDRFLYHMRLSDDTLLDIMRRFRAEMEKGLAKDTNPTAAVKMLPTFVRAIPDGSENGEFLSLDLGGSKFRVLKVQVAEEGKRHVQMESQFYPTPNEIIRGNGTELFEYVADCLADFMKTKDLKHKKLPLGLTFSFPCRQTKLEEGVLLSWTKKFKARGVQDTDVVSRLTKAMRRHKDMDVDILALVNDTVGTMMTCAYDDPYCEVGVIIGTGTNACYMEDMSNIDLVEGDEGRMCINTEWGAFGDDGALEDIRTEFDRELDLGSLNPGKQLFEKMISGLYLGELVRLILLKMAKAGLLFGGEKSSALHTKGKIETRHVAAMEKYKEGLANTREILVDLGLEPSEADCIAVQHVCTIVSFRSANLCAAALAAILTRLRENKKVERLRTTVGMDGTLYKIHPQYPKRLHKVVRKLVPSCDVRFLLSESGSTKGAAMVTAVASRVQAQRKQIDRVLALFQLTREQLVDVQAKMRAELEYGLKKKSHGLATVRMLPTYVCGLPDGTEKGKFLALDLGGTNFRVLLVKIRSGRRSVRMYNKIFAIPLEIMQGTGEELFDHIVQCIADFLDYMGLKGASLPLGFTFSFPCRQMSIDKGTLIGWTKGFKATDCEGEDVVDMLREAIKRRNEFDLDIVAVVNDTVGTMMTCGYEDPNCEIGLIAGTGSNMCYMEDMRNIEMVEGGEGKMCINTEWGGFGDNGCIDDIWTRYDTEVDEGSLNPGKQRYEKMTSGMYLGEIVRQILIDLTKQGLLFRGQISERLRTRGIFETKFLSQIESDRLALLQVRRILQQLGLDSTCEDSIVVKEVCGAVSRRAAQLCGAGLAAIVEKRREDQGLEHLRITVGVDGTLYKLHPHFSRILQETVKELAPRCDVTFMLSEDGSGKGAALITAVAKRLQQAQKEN
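test system = in-house recombinant HK5 (HKDC1) enzyme | amount = HKDC1 at 5 µg/mL | control set = DMSO-enzyme wells negative, buffer-substituted wells positive | compound = one dose of 20 µM, 1% DMSO | schedule = reaction time 90 min, room temperature, protected from light | technique = resorufin fluorescence at 613 nm | reagent = glucose with 1 mM ATP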
Of the large screens only hits and unclear results are named; the others gave an inactive call. Most compounds without a hit are left out; they make up all but 1.3% or so of the library.

CCOc1ccc(OCC)c(NC(=O)C2CCN(S(=O)(=O)c3ccc4c(c3)CC(C)N4C(C)=O)CC2)c1 (stereo not given)	none (no result: Diaph act CS, Diaph inh CS, Tb hexokinase, G6PDH CS)
CC(=O)Oc1ccccc1C(=O)Nc1ccccc1	none (no result: Diaph act CS, Diaph inh CS, Tb hexokinase, G6PDH CS)
CN(C)C=Nc1c(Br)cc(Br)c2nonc12	Diaph inh CS 62.0
Nc1ccc(N2CCCCC2)c2nonc12	G6PDH CS 53.6
O=[N+]([O-])c1ccccc1/C=C/C=N/n1c(-c2ccc(Cl)cc2)n[nH]c1=S	none
N#CC1=C(N)SC(N)=C(C#N)C1CCC1CCCCC1	Diaph inh CS 53.6 (no result: PfGluPho inh, HKDC1 inhibitor)
CCc1nnc(NC(=O)CCc2ccccc2OC)s1	none (no result: Diaph act CS, Diaph inh CS, Tb hexokinase, G6PDH CS)
COC(=O)c1sccc1NC(=O)Nc1ccccc1OC	none (no result: Diaph act CS, Diaph inh CS, Tb hexokinase, G6PDH CS)
CNC(=O)Nc1cc(NC(=O)NC)cc(C(F)(F)F)c1	none (no result: Diaph act CS, Diaph inh CS, G6PDH CS)
O=C(COc1ccc2ccc(=O)oc2c1)c1ccccc1	none (no result: Diaph act CS, Diaph inh CS, G6PDH CS)
COc1ccc(NCc2ccccc2[N+](=O)[O-])cc1OC	none
Cc1ccc(Nc2c([N+](=O)[O-])ccc3c2=NC2(CCCCC2)N=3)cc1	Diaph inh CS 50.7
COc1ccccc1N1CCN(C(=O)CCc2nnc3ccc(N4CCOCC4)nn23)CC1	none (no result: Diaph act CS, Diaph inh CS, Tb hexokinase, G6PDH CS)
Cc1cc(C(=O)CSc2nnnn2C)c(C)n1-c1ccc2c(c1)OCCO2	none
Cc1cc(N)ccc1N1CCCC1	PfGluPho inh 88.2
CC1=C(C)/C(=N\OS(=O)(=O)c2ccc(C)cc2)C=CC1=O	Diaph inh CS 101.1, PfGluPho inh 107.6
COc1cc(/C=N/N=C(N)N)ccc1OCc1ccc(Cl)cc1	none
CCOc1c(Nc2ccccc2O)c(=O)c1=O	none (no result: Diaph act CS, Diaph inh CS, G6PDH CS)
NC(=O)c1ccc(NC(=O)COC(=O)c2ccccc2SCC(=O)N2CCCC2)cc1	none (no result: Diaph act CS, Diaph inh CS, Tb hexokinase, G6PDH CS, HKDC1 inhibitor)
O=C(Oc1cccc2cccnc12)c1ccco1	none
Nc1c(N2CCCC2)cc(Cl)c2nonc12	Diaph inh CS 61.7, G6PDH CS 56.6
O=C(Nc1cccc(-c2nc3ccccc3s2)c1)c1cccs1	none
CC(=O)NC(c1ccc(Cl)cc1)c1c(O)ccc2ccc(O)cc12 (stereo not given)	G6PDH CS 54.1
Cc1cc2c([nH]c3ccccc32)c(C)n1	none (no result: Diaph act CS, Diaph inh CS, Tb hexokinase, G6PDH CS)
Nc1nc2ccccc2n1/N=C/c1ccc2c(c1)OCO2	none (no result: Diaph act CS, Diaph inh CS, G6PDH CS)
Oc1ccc2[nH]ccc2c1	G6PDH CS 55.9
O=C1CCCC2=C1C(c1ccc(O)c(O)c1)Nc1ccc3ncccc3c12 (stereo not given)	Diaph inh CS 71.3
CC(C(=O)O)n1c(-c2ccn[nH]2)n[nH]c1=S (stereo not given)	none (no result: Diaph act CS, Diaph inh CS, G6PDH CS)
COc1ccccc1NC(=O)CCCc1nc(-c2ccc(OC)c(OC)c2)no1	none
Oc1cc2c(cc1O)C(c1ccccc1)CNCC2 (stereo not given)	none (no result: Diaph act CS, Diaph inh CS, Tb hexokinase, G6PDH CS)
Cc1cccc(NCc2ccc(O)c3ncccc23)c1C	Diaph inh CS 80.3
O=[N+]([O-])c1ccccc1/C=C/C=N/n1c(-c2ccccc2)n[nH]c1=S	Diaph inh CS 68.2
COc1ccc(C(=O)CC(C#N)c2ccc3c(c2)OCO3)cc1OC (stereo not given)	none (no result: Diaph act CS, Diaph inh CS, Tb hexokinase, G6PDH CS, HKDC1 inhibitor)
Cc1ccc(SCCc2cc[n+](CC(=O)c3ccccc3)cc2)cc1	none
CNc1ccc(Br)cc(C(=O)/C=C/c2ccc3c(c2)OCO3)c1=O	Diaph inh CS 56.7
COc1ccc(NC(=O)C(NC(C)=O)C(=O)Nc2ccc(F)cc2)cc1 (stereo not given)	none (no result: Diaph act CS, Diaph inh CS, Tb hexokinase, G6PDH CS)
N#Cc1c2nc3ccccc3nc2n2cc(NC(=O)c3ccc(F)cc3)ccc12	Diaph inh CS 89.9
CN(C(=S)NC(=O)C12CC3CC(CC(C3)C1)C2)c1ccc(O)cc1	PfGluPho inh 102.8 (no result: Diaph act CS, Diaph inh CS, Tb hexokinase, G6PDH CS)
Cc1cccc(C(=O)Nc2nnc(S(=O)(=O)N(C)Cc3ccco3)s2)c1	PfGluPho inh 95.4 (no result: Diaph act CS, Diaph inh CS, Tb hexokinase, G6PDH CS)
Cc1cc(CNC(=O)C2(C(F)(F)F)C/C(=C\Cc3ccccc3)CCCO2)nn1C (stereo not given)	none (no result: Diaph act CS, Diaph inh CS, Tb hexokinase, G6PDH CS)
CCN(CC)c1ccc(N)cc1	none (no result: Diaph act CS, Diaph inh CS, Tb hexokinase, G6PDH CS)
O=C(CSc1cccs1)Nc1ccc(Cl)cc1	none (no result: Diaph act CS, Diaph inh CS, G6PDH CS)
Cc1cccc(N2CCN(C(=O)Cn3sc4nc(C)cc(C)c4c3=O)CC2C)c1 (stereo not given)	PfGluPho inh 104.9
N#C/C(=N\Nc1ccc(S(=O)(=O)N2CCc3ccccc32)cc1)C(N)=S	Diaph inh CS 56.5
CCn1c(SCc2nc3sc(C(=O)O)c(C)c3c(=O)[nH]2)nc2ccccc21	Diaph inh CS 60.9
CCOc1cc(/C=N/N=C(N)N)ccc1OCc1ccc(Cl)cc1	Diaph act CS 2
O=C(Nc1ccc(Cl)c(Cl)c1)c1ccc2c(c1)OCO2	none (no result: Diaph act CS, Diaph inh CS, Tb hexokinase, G6PDH CS)
Cc1cc(N)ccc1-n1c(C)ccc1C	PfGluPho inh 59.2
Cc1ccc(-c2n[nH]c(=S)n2/N=C/C=C\c2ccccc2[N+](=O)[O-])cc1	Diaph inh CS 66.2
O=C1CC(c2ccco2)Sc2nc3ccccc3n21 (stereo not given)	Diaph inh CS 51.3
CC(/C=N/n1c(-c2ccco2)n[nH]c1=S)=C\c1ccccc1	Diaph inh CS 50.1
Cc1ccc(-n2c(C)cc(/C=C3/SC(=O)N(CC(=O)N4CCOCC4)C3=O)c2C)nc1	none (no result: Diaph act CS, Diaph inh CS, G6PDH CS)
CC(=O)n1cc([C@H]2C=C(C(=O)N3CCN(Cc4ccccc4)CC3)O[C@@H](OCc3ccc(CO)cc3)C2)c2ccccc21	Diaph inh CS 51.6
Cc1cnccc1CN(C)Cc1cn(C)nc1-c1cccc(Cl)c1	Diaph inh CS 50.1
O=C(C1=C[C@H](c2ccc(C(F)(F)F)cc2)C[C@H](OCc2ccc(CO)cc2)O1)N1CCCCCCC1	Diaph inh CS 50.5
CC(=O)N1CCc2cc(S(=O)(=O)N3CCc4ccccc43)ccc21	none (no result: Diaph act CS, Diaph inh CS, Tb hexokinase, G6PDH CS)
CCOC(=O)c1cnc2ccc(C)cc2c1NCCO	none
CCOc1ccc2c(c1)C(C)=CC(C)(C)N2C(=O)Nc1ccccc1	PfGluPho inh 77.6
CC1(C)Cc2c(cnn2-c2ccccc2)C(NC(=O)CCCN2CCCCC2=O)C1 (stereo not given)	none (no result: Diaph act CS, Diaph inh CS, Tb hexokinase, G6PDH CS)
O=C(Cc1ccc(Cl)cc1)Oc1cccc2cccnc12	G6PDH CS 63.3
O=C(Nc1ccc(C(F)(F)F)cc1)N1CCN(c2ccnc3cc(Cl)ccc23)CC1	none (no result: Diaph act CS, Diaph inh CS, G6PDH CS)
CC(/C=N/n1c(-c2ccc(Cl)cc2)n[nH]c1=S)=C\c1ccco1	Diaph inh CS 53.1
O=C1C=CC(=O)N1CCCCCCN1C(=O)C=CC1=O	PfGluPho inh 95.0
CCC1(C(=O)NC(=Nc2ccccc2)Nc2ccccc2)CCOC1=O (stereo not given)	none (no result: Diaph act CS, Diaph inh CS, Tb hexokinase, G6PDH CS)
O=C(N/N=C/c1cc([N+](=O)[O-])ccc1O)C1CCCCC1	Diaph inh CS 56.4
